Data set [1] in a line: (§1) Bioavailability as maximal plasma concentration in rats. The note with it: rat. The class given is ADME, organism-based. In outline: (§2)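 Rats (n = 4/group) were given an oral dose of 10 mg/kg in a propylene glycol / poly(ethylene glycol) 400 / water formulation. Cmax is the observed peak plasma concentration after the oral dose. F% is AUC(po)/AUC, with AUC taken from time zero to infinity and normalized for dose.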

The target of data set [2] is Human immunodeficiency virus type 1 protease (Human immunodeficiency virus 1, UniProt Q72874). The data set is described as follows: Inhibitory activity against HIV-1 protease. Summed up:
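HIV-1 protease Ki from cleavage of a fluorescent peptide substrate, products resolved by HPLC. Inhibitor was tested at four concentrations spanning 0.1–10 000 nM, the range chosen per inhibitor.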

Data set [3] has as its system Human immunodeficiency virus 1. The data set is described as follows: Inhibition of viral infection in HIV-1 (RF)-infected MT-2 cells with an oligonucleotide-based sandwich hybridization assay. The class given is functional, MT2. Summed up: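 Uninfected MT-2 cells were preincubated for 30 min with serial dilutions of compound, then infected with HIV-1 RF and cultured for 3 days at 37 °C, 5% CO2. Lysates were assayed for viral RNA by microtiter oligonucleotide sandwich hybridization.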

The nature of data set [4]: as §1. The class given is ADME, organism-based. Conditions: rat. Summed up: as §2
The source holds these as a separate data set.

Data set [5] is described as follows: Bioavailability as maximal plasma concentration in dogs. The class given is ADME, organism-based, Canis lupus familiaris. Conditions: dog. Summed up:
(§3)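 Dogs received an oral dose of 10 mg/kg. Cmax is the observed peak plasma concentration after the oral dose. Oral bioavailability is the dose-normalized ratio AUC(po)/AUC, with the plasma concentration–time area taken from zero to infinity.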

The nature of data set [6]: Bioavailability in rat. The note with it: in vivo. The class given is ADME, organism-based. Summed up: as §2
Data set [7] can be described thus: Bioavailability in dog. The class given is ADME, organism-based, Canis lupus familiaris. The note with it: in vivo. In outline:
as §3

The mark [8] stands for this setting: Human immunodeficiency virus 1, MT2.

In data set [1], `O=C1N(CC2CCCC2)[C@H](Cc2ccccc2)[C@H](O)[C@@H](O)[C@@H](Cc2ccccc2)N1CC1CCCC1` had a maximum concentration (Cmax) of 200 nM. Besides, in data set [2], the inhibitory constant (Ki) worked out at 4.3 nM. This molecule also returned a concentration for an effect of 90% (IC90) in data set [3] (setting [8]) of 1700 nM.
As to `O=C1N(Cc2cccc(O)c2)[C@H](Cc2ccccc2)[C@H](O)[C@@H](O)[C@@H](Cc2ccccc2)N1Cc1ccc2ccccc2c1`, the peak concentration (Cmax) in data set [1] was found to be 960 nM; in data set [4] it was 960 nM; in data set [5], 2700 nM. This molecule also gave a Ki in data set [2] of 0.33 nM. This molecule yielded an IC90 in data set [3] (setting [8]) of 145 nM.
Consider `O=C1N(Cc2cccc(O)c2)[C@H](Cc2ccccc2)[C@H](O)[C@@H](O)[C@@H](Cc2ccccc2)N1Cc1cccc(O)c1`, for which the figures for the Cmax in data set [1] and in data set [5] were 810 nM and 2000 nM, respectively. This molecule also yielded an inhibitory constant (Ki) in data set [2] of 0.12 nM. The results for the bioavailability in data set [6] and in data set [7] were 30% and 16%, respectively. Moreover, in data set [3] (setting [8]), the 90% effect level (IC90) was put at 54 nM.
In data set [1], `O=C1N(Cc2ccccc2)[C@H](Cc2ccccc2)[C@H](O)[C@@H](O)[C@@H](Cc2ccccc2)N1Cc1ccccc1` showed a Cmax of 1300 nM. In addition, the Ki in data set [2] stood at 3 nM. Further, it took 830 nM to reach the 90% level in data set [3] (setting [8]) (IC90).
The corresponding values for `O=C1N(Cc2cccc(Cl)c2)[C@H](Cc2ccccc2)[C@H](O)[C@@H](O)[C@@H](Cc2ccccc2)N1Cc1cccc(Cl)c1` are 300 nM, 0.89 nM and 1300 nM.
In data set [1], `C=CCN1C(=O)N(CC=C)[C@H](Cc2ccccc2)[C@H](O)[C@@H](O)[C@H]1Cc1ccccc1` returned a maximum concentration (Cmax) of 2700 nM. In data set [2], the Ki was 5.2 nM. In addition, the bioavailability in data set [6] came out at 49%. The molecule further had a 90% effect concentration (IC90) in data set [3] (setting [8]) of 4700 nM.
`CC(C)=CCN1C(=O)N(CC=C(C)C)[C@H](Cc2ccccc2)[C@H](O)[C@@H](O)[C@H]1Cc1ccccc1` returned a Cmax in data set [1] of less than 400 nM. Moreover, it took 870 nM to reach the 90% level in data set [3] (setting [8]) (IC90).
In data set [1], `O=C1N(Cc2cccc(CO)c2)[C@H](Cc2ccccc2)[C@H](O)[C@@H](O)[C@@H](Cc2ccccc2)N1Cc1cccc(CO)c1` gave a Cmax of 830 nM. In addition, the Ki in data set [2] came to 0.14 nM. The bioavailability in data set [6] stood at 18%. The molecule further returned a concentration for an effect of 90% (IC90) in data set [3] (setting [8]) of 38 nM.
As for `O=C1N(Cc2ccc(CO)cc2)[C@H](Cc2ccccc2)[C@H](O)[C@@H](O)[C@@H](Cc2ccccc2)N1Cc1ccc(CO)cc1` [DMP-323], the Cmax came out at 780 nM in data set [1] and 2800 nM in data set [5]. Also, the bioavailability in data set [6] came out at 27%; in data set [7], 37%. The molecule further displayed a 90% effect concentration (IC90) in data set [3] of 57 nM.
For the molecule `O=C1N(Cc2cccc([N+](=O)[O-])c2)[C@H](Cc2ccccc2)[C@H](O)[C@@H](O)[C@@H](Cc2ccccc2)N1Cc1cccc([N+](=O)[O-])c1`, the inhibition constant Ki in data set [2] worked out at 2.8 nM. It took 970 nM to reach the 90% level in data set [3] (setting [8]) (IC90).
The corresponding values for `C=COCCN1C(=O)N(CCOC=C)[C@H](Cc2ccccc2)[C@H](O)[C@@H](O)[C@H]1Cc1ccccc1` are 60 nM and more than 107000 nM.
`CC(C)CCCN1C(=O)N(CCCC(C)C)[C@H](Cc2ccccc2)[C@H](O)[C@@H](O)[C@H]1Cc1ccccc1` displayed an inhibition constant Ki in data set [2] of 7 nM. For the same molecule, the 90% effect level in data set [3] (setting [8]) (IC90) was put at 8100 nM.
`O=C1N(Cc2ccc(F)cc2)[C@H](Cc2ccccc2)[C@H](O)[C@@H](O)[C@@H](Cc2ccccc2)N1Cc1ccc(F)cc1` displayed a Cmax in data set [1] of 1600 nM. The same molecule yielded an inhibition constant Ki in data set [2] of 1.4 nM. In data set [3] (setting [8]), this molecule gave an IC90 of 600 nM.
In the case of `Cc1ccc(CN2C(=O)N(Cc3ccc(C)cc3)[C@H](Cc3ccccc3)[C@H](O)[C@@H](O)[C@H]2Cc2ccccc2)cc1`, the Ki in data set [2] came out at 5.7 nM. Moreover, the IC90 in data set [3] (setting [8]) came to 4300 nM.
`O=C1N(Cc2ccncc2)[C@H](Cc2ccccc2)[C@H](O)[C@@H](O)[C@@H](Cc2ccccc2)N1Cc1ccncc1` yielded an inhibitory constant (Ki) in data set [2] of 90 nM. In data set [3] (setting [8]), this molecule came in with a 90% effect concentration (IC90) of 98000 nM.
The corresponding values for `O=C1N(CC2CCC2)[C@H](Cc2ccccc2)[C@H](O)[C@@H](O)[C@@H](Cc2ccccc2)N1CC1CCC1` are 1.3 nM and 1000 nM.
As to `O=C1N(Cc2ccc(O)cc2)[C@H](Cc2ccccc2)[C@H](O)[C@@H](O)[C@@H](Cc2ccccc2)N1Cc1ccc(O)cc1`, the Cmax in data set [1] was 390 nM. For the same molecule, the affinity in data set [2] corresponds to a Ki of 0.12 nM. Moreover, in data set [6], the bioavailability stood at 22%. In addition, in data set [3] (setting [8]), the 90% effect level (IC90) was put at 32 nM.
Regarding `CN1C(=O)N(C)[C@H](Cc2ccccc2)[C@H](O)[C@@H](O)[C@H]1Cc1ccccc1`, the affinity in data set [2] corresponds to a Ki of 5700 nM. Further, the IC90 in data set [3] (setting [8]) is more than 141000 nM.
For `O=C1N(Cc2cccnc2)[C@H](Cc2ccccc2)[C@H](O)[C@@H](O)[C@@H](Cc2ccccc2)N1Cc1ccc2ccccc2c1`, affinity in data set [2] was put at a Ki of 5.2 nM. The same molecule registered a 90% effect concentration (IC90) in data set [3] (setting [8]) of 720 nM.
Consider `O=C1N(Cc2ccc(CO)cc2)[C@H](Cc2ccccc2)[C@H](O)[C@@H](O)[C@@H](Cc2ccccc2)N1Cc1ccc(CO)cc1`, for which the affinity in data set [2], expressed as Ki, was 1650 nM. In data set [3], this molecule showed a 90% effect concentration (IC90) of 51000 nM.
As for `O=C1N(CC2CC2)[C@H](Cc2ccccc2)[C@H](O)[C@@H](O)[C@@H](Cc2ccccc2)N1CC1CC1`, the figures for the maximum concentration (Cmax) in data set [1] and in data set [5] were 4300 nM and 9200 nM, respectively. Further, the bioavailability in data set [6] came out at 100%; in data set [7], 48%. The same molecule displayed an IC90 in data set [3] (setting [8]) of 1800 nM.
For `O=C1N(Cc2ccc3ccccc3c2)[C@H](Cc2ccccc2)[C@H](O)[C@@H](O)[C@@H](Cc2ccccc2)N1CC1CC1`, the Ki in data set [2] was 1.5 nM. The molecule also came in with a concentration for an effect of 90% (IC90) in data set [3] (setting [8]) of 1300 nM.
In turn, `CC(C)CCCCN1C(=O)N(CCCCC(C)C)[C@H](Cc2ccccc2)[C@H](O)[C@@H](O)[C@H]1Cc1ccccc1` displayed an inhibition constant Ki in data set [2] of 30 nM. Also, the IC90 in data set [3] (setting [8]) is more than 95000 nM.
The corresponding values for `COc1cccc(CN2C(=O)N(Cc3cccc(OC)c3)[C@H](Cc3ccccc3)[C@H](O)[C@@H](O)[C@H]2Cc2ccccc2)c1` are 1.6 nM and 1300 nM.

Values taken from ChEMBL document CHEMBL1129626, “Cyclic HIV protease inhibitors: synthesis, conformational analysis, P2/P2' structure-activity relationship, and molecular recognition of cyclic ureas” (J Med Chem, 1996).
